Assay outcomes as filed in PubChem BioAssay.
RAD54 inh – RAD54 (human) branch migration inhibition. 0.14% of 360,000 active. RAD54 Holliday junction branch migration, FAM/BHQ fluorescence. inhibition, % at 10.4 µM. Q92698;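 active = mean normalized replicate activity at least 40 and at least half of replicates scoring 40 or more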;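 note: 0% = median of neutral control wells and 100% = median of positive control wells; inhibitors cause a drop in the FAM fluorescence signal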
MLL AF4-AF9 inh – inhibitors of human MLL-AF4/AF9 interaction; P42568; AlphaScreen, biotin-AF4 peptide binding to FLAG-AF9; inhibition, % at 10 µM; 0.47% of 350,000 active; AID 651704;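 active = every replicate reaching a set inhibition limit, whatever the replicate mean, cut at about 25% in these data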;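 note: 0% = plate neutral control median and 100% = total signal loss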
S100A4 MyoIIA – S100A4-myosin IIA interaction inhibition; P26447; S100A4/TAMRA-MyoIIA peptide fluorescence polarization; inhibition, % at 10.7 µM; 0.14% of 360,000 active; AID 652163;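 active = mean inhibition of at least 70% across replicates, with every replicate also reaching that level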
Target sequence (P26447 whole entry, looked up): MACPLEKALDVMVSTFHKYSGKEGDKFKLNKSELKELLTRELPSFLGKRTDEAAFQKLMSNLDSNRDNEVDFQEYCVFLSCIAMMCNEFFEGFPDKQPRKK
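System – human S100A4 monomer protein, biochemical binding assay · Buffer or medium – Calcium-containing HEPES buffer, pH 7.2 · Timing – 5 min between mix addition and reading · Also added – TAMRA-labelled myosin IIA heavy-chain peptide probe, 5 nM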
RAD52 inh – blocks human RAD52 DNA annealing. recombinant RAD52 DNA annealing, FRET fluorescence. inhibition, % at 18.7 µM. 0.46% of 360,000 active. AID 651710;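 active = every replicate showing at least 50% inhibition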
dFosB act-1 – activators of mouse delta FosB homodimer. 0.99% of 340,000 active. P13346. purified delta FosB, TAMRA-CDK5 oligo fluorescence polarization; percent of positive-control signal above neutral wells. activation, % at 25 µM;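 active = mean activation above about 17%, with every replicate also reaching it, limit read from the data, passing the limit was not always enough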
Target sequence (P13346 whole entry, looked up): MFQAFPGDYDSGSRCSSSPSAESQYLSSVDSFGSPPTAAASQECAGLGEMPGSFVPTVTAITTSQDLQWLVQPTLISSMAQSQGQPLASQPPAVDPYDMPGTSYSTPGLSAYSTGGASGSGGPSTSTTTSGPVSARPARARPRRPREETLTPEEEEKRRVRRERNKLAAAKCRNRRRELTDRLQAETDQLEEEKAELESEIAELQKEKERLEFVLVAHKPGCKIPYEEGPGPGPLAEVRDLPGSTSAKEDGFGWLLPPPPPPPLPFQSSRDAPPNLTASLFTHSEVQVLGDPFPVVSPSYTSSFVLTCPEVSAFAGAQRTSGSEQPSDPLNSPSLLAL
dFosB act-2 – enhances mouse delta FosB homodimer binding to DNA | activation, % at 24.9 µM | shares compounds with dFosB act-1 | purified delta FosB, TAMRA-CDK5 oligo fluorescence polarization; normalised: neutral wells 0, positive control 100 | 2,400 tested, under 10 active;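 active = highest replicate activation at or above 34% and every replicate reaching that threshold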;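 note: higher polarization means more probe DNA bound by delta FosB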
* marks the source's active call; other numbers are inactive results; ? = inconclusive; . = no result shown. A selection: hits, their analogues and other compounds. The true share with any hit is near 1.5%.

SMILES | RAD54 inh | MLL AF4-AF9 inh | S100A4 MyoIIA | RAD52 inh | dFosB act-1 | dFosB act-2
O=C(/C=C/c1cccnc1)c1ccc(NC(=O)c2cccc(Br)c2)cc1 | -1 | . | . | . | 46* | 1
COc1ccc(CNC(=O)C[C@H]2CC[C@@H](NC(=O)c3ccc4c(c3)OCO4)[C@H](CO)O2)cc1 | -10 | 0 | 0 | -5 | . | .
COc1ccc2oc(C(=O)OCC(=O)Nc3ccc(NC(C)=O)cc3)c(C)c2c1 | 19 | -3 | -4 | -12 | 36* | -8
O=C(NCC1CCCO1)C1CCN(C2CCN(Cc3cccs3)CC2)CC1 (stereo unspecified) | -8 | -11 | -26 | -237 | 10 | .
Cc1ccc(C)c(NC(=S)NC(NC(=O)Cc2cccc3ccccc23)C(Cl)(Cl)Cl)c1 (stereo unspecified) | 5 | . | . | . | 28* | 3
NC(=O)COC(=O)c1oc2ccccc2c1CSc1ccc(Cl)cc1 | 7 | 1 | -2 | 3 | 18* | 5
CC(=O)c1cccc(NS(=O)(=O)c2ccc(N/C=C\C(=O)c3ccc(F)cc3)cc2)c1 | -4 | . | . | . | -4 | .
CC(=O)c1sc(NC(=O)c2cc(=O)c3ccccc3o2)nc1C | -8 | -1 | -9 | -6 | -1 | .
COc1ccc2c(Cl)c(C(=O)N/N=C/c3ccc4c(c3)OCO4)sc2c1 | 6 | . | . | . | 34* | 0
O=C(C[C@H]1CC[C@@H]2[C@H](COC[C@@H](O)CN2C(=O)Nc2ccc(Cl)c(Cl)c2)O1)NCc1ccccc1 | 3 | 1 | 0 | 9 | . | .
Cc1cc(C(=O)N/N=C/c2cc(Br)cc(Br)c2OC(=O)c2cccc(F)c2)n[nH]1 | . | 0 | -5 | -26 | 53* | 4
CCN1CCN(Cc2ccc(NC(=O)c3cc(NC(=O)c4cc(-c5ccc(OC)cc5)n[nH]4)cc(OC)c3)cc2C(F)(F)F)CC1 | -3 | 7 | -8 | 5 | -259 | .
COc1ccc(C(C(=O)NC2CCCCC2)N(C(=O)c2snc(C(N)=O)c2N)c2ccc(OC)cc2OC)cc1 (stereo unspecified) | 4 | 1 | -8 | -18 | ? | .
COc1ccc2oc(C(=O)Nc3nc4ccc(S(C)(=O)=O)cc4s3)c(C)c2c1 | 3 | -13 | -3 | -27 | 61* | 7
COC(=O)COc1ccc2oc(=O)cc(-c3cc4cccc(OC)c4o3)c2c1 | 4 | -2 | 0 | -5 | 52* | 1
COc1ccc(-c2csc(NC(=S)NC(=O)c3ccco3)n2)cc1 | . | 2 | 5 | -9 | 47* | -4
Cc1nc(NC(=S)NC(=O)c2cncc(Br)c2)ccc1Br | -11 | 0 | 4 | -10 | 21* | 1
CC(C)NC(=O)N(C)C[C@@H]1Oc2ccc(NC(=O)CCCN(C)C)cc2C(=O)N([C@H](C)CO)C[C@@H]1C | -8 | -2 | 9 | -12 | . | .
CN(C)CCCN(C(=O)c1ccc(Cl)s1)c1nc2cc3c(cc2s1)OCO3 | 19 | 10 | -1 | 38 | 18* | 3
Cc1ccc(NC(=O)Cn2nc([N+](=O)[O-])c(Br)c2C)cc1C | -4 | -19 | -3 | 1 | 49* | 1
CN(CC(=O)Nc1ccccc1Cl)C(=O)COC(=O)c1ccc(C(F)(F)F)cc1 | 9 | -1 | -13 | -6 | -8 | .
COc1ccc2c3c([nH]c2c1)[C@H](CO)N(C(=O)Nc1ccc(F)cc1)CC31CN(Cc2ccc(F)cc2)C1 | . | 11 | -6 | 15 | . | .
Cc1nc2ccc(N)cc2c(=O)n1Cc1ccc(Cl)cc1 | 8 | . | . | . | -7 | .
Cc1ccc(S(=O)(=O)c2cn(CC(=O)Nc3ccccc3)c3ccc(F)cc3c2=O)cc1 | -12 | -1 | -1 | -18 | 30* | 2
N=c1c(C(=O)NCCc2ccccc2)cc2c(=O)n3ccccc3nc2n1CCCN1CCOCC1 | 28 | 4 | -5 | 45 | -4 | .
SMILES | RAD54 inh | MLL AF4-AF9 inh | S100A4 MyoIIA | RAD52 inh | dFosB act-1 | dFosB act-2
CC(=O)Nc1ccc(NC(=O)c2ccc(COc3ccccc3Br)o2)cc1 | -8 | 3 | -2 | -2 | 69* | -8
CCN1CCN(c2c(C=O)c(Cl)nc3ccc(OC)cc23)CC1 | 40 | 0 | 7 | 48 | 27* | 2
CNC(=S)N1N=C(c2ccc(C)cc2)CC1c1ccc(OC)cc1 (stereo unspecified) | 2 | . | . | . | 0 | .
C[C@H](CO)N1C[C@H](C)[C@@H](CN(C)C(=O)Nc2ccccc2F)Oc2cc(-c3ccc(C(=O)N(C)C)cc3)ccc2S1(=O)=O | 7 | -1 | -10 | 9 | . | .
COc1ccc(-c2c(-c3cccc(C)c3)oc3ccc(-c4ccc5c(c4)OCO5)cc23)cn1 | 6 | . | . | . | -1 | .
CC(C)NC(=O)Nc1ccc2c(c1)C(=O)N([C@H](C)CO)C[C@H](C)[C@@H](CN(C)C(=O)c1ccncc1)OCCCC[C@H](C)O2 | 17 | -1 | 3 | 1 | . | .
COc1cc(OC)cc(C(=O)N=c2sc3ccccc3n2C)c1 | . | 1 | 3 | -1 | -18 | .
CC1=C(C(N)=O)C(c2cccnc2)n2nc(SCc3ccccc3Cl)nc2N1 (stereo unspecified) | -3 | . | . | . | 101* | 4
CC(=O)c1ccc(NC(=O)C[n+]2ccc(N(C)C)cc2)cc1 | 1 | -5 | -2 | 3 | 4 | .
COc1cc(CCN2C(=O)c3cccc4cccc(c34)C2=O)c(S(=O)(=O)NCCCO)cc1OC | 19 | . | . | . | 20* | -1
Cc1ccc(NC(=O)C=NOCC(=O)Nc2cc(C)cc(C)c2)cc1 | 10 | -7 | -2 | -9 | 25* | 4
O=C(COc1ncnc2ccccc12)Nc1cccc(S(=O)(=O)N2CCOCC2)c1 | 2 | . | . | . | 0 | .
COc1ccc(/C=C/C(=O)OCC(=O)Nc2c(C)cccc2C)cc1 | . | 5 | 0 | -1 | 25* | -14
C[C@@H](NC(=O)C[C@H]1C[C@@H]2c3cc(NC(=O)C4CCOCC4)ccc3O[C@@H]2[C@@H](CO)O1)c1ccccc1 | -3 | -1 | 1 | -7 | . | .
Cc1nnc(N/N=C/c2ccccc2O)n1N | . | -4 | -1 | -4 | 2 | .
COc1cccc(C(=O)Nc2nnc(SCC(=O)NC3CCCC3)s2)c1 | 10 | 1 | 9 | 6 | 22* | 3
CCN1/C(=C2\SC(=S)N(Cc3ccccc3)C2=O)Sc2ccccc21 | . | 3 | 12 | -97 | -8 | .
